Measured values: PMC5828885 (The Journal of investigative dermatology, 2017)

Assays:
[1] = LogP and LogD determination, 1-octanol/phosphate buffer partitioning; assay type: physicochemical
How it was run: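 Shake-flask partitioning in phosphate buffer pH 3/1-octanol 1:1 (v/v) at 25°C, thermostatted water bath, magnetic stirring for 24 h to equilibrate. Compound was introduced in organic solvent at maximum solubility. Both layers were assayed spectrophotometrically at 285nm against a standard curve. The apparent partition coefficient was converted to LogP and LogD (pH 7.4) by published equations.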

[2] = In vitro assay for HCl salt precipitation in simulated lysosomal conditions; assay type: physicochemical; conditions: for Solubility behaviour in solution A (no chloride): compared with DMSO; for Precipitates by brightfield and Cy5 fluorescence microscopy in solution B: pH 4.5, 100mM chloride
How it was run: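 Lysosome-mimic buffers: 10mM sodium acetate pH 4.5 with 10mM CTAB (Solution A), plus 100mM NaCl (Solution B). A 7mM DMSO stock was added 1:100 into each buffer and shaken 2.5 h at varying speeds. Absorbance at 285nm was read against a buffer-plus-DMSO baseline; a decrease was taken as precipitation. Precipitate was imaged by brightfield and Cy5 fluorescence microscopy.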

mice [3] = assay type: in vivo, mice (Balb/c and C57BL/6); conditions: 10mg/kg/day, 3-4 weeks; for Skin pigmentation (visual): mice, drug powder feed diet; for Skin pigmentation (OD values, 480nm and 535nm filters): mouse ears, n=3, p<0.01 vs untreated
How it was run: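 Balb/c and C57BL/6 mice, 4-5 weeks old, fed ad libitum a drug powder diet targeting an oral dose equivalent of 10mg/kg/day for 3-4 weeks; untreated mice as controls. Ears were photographed by phone camera through single-band bandpass filters (480, 535, 623nm), flash/HDR off, no editing filters. Reflectance was quantified by image analysis (drug powder n=7, untreated n=3); one-way ANOVA, Tukey's HSD.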

mice [4] = test: Multi-parameter microscopic imaging of tissue cryosections for CLDIs; assay type: in vivo, mice (Balb/c and C57BL/6); conditions: 10mg/kg/day, 3-4 weeks
How it was run: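 Mice (4-5 weeks old) received a 10mg/kg/day-equivalent drug diet for 3-4 weeks, then were CO2-euthanized. Liver, spleen and ears were washed in cold PBS, embedded in OCT, frozen at -80°C and cryosectioned at 5 μm. Sections were imaged by brightfield, Cy5 fluorescence and LC-PolScope polarization (dichroism, 623nm-filtered illumination) and compared with untreated tissue.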

[5] = Quantification of CFZ in tissues of treated mice; assay type: in vivo, mice (Balb/c and C57BL/6); conditions: 10mg/kg/day oral, 3-4 weeks
How it was run: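 4–5-week-old mice fed the test compound ad libitum in powdered chow; liver, spleen and ears (skin) harvested and rinsed in cold PBS. Tissue homogenized (sonication, or mechanical for ear) in RIPA with protease inhibitors, spun 15000 rpm, 4°C, 5 min. Supernatant extracted with xylenes, then 9M H2SO4 (each triplicate). A540−A750 against a 9M H2SO4 standard curve, normalized to organ weight.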

patients = conditions: leprosy or MDR-TB patients; ref Maia et al., 2013, Tang et al., 2015; cited from earlier work
[6] = ref Baik et al., 2013; cited from earlier work
[7] = pH 4.5, 10 mM CTAB, 100mM chloride

LogP ([1]; 1-octanol/phosphate buffer pH 3, 25°C, 24 hours, mean, n=3)	LogD @ pH 7.4 ([1]; pH 7.4, from the apparent partition coefficient, 25°C, mean, n=3)	CLDIs accumulation in all tissues (mice [4]; liver, spleen, skin)	SMILES	Precipitation as hydrochloride salt in solution B [2, 7]	Solubility behaviour in solution A (no chloride) ([2]; pH 4.5, 10 mM CTAB)	Precipitates by brightfield and Cy5 fluorescence microscopy in solution B [2]	Skin pigmentation (visual) (mice [3])	Skin pigmentation (OD values, 480nm and 535nm filters) (mice [3])	logP at 24 h ([1]; 1-octanol/phosphate buffer 1:1 (v/v), pH 3)	logD at 24 h ([1]; 1-octanol/phosphate buffer, pH 7.4)	Decrease in absorbance (285nm) in solution B [2, 7]	CLDIs in skin sections (mice [4])	CLDIs in liver and spleen (mice [4]; brightfield, fluorescence, diattenuation)	Tissue concentration of the drug in skin ([5]; n=3, mean ± SD)	Tissue concentration of the drug in liver ([5]; n=4, mean ± SD)	Tissue concentration of the drug in spleen ([5]; n=4, mean ± SD)	Patients with skin pigmentation (patients)	Concentration found in adipose tissue [6]
6.69 ^2	5.42 ^3	no evidence of CLDIs accumulation	OCCN=c1cc2n(-c3ccc(Cl)cc3)c3ccccc3nc-2cc1Nc1ccc(Cl)cc1 [compound 568]	remains in solution	remained soluble	no precipitates were observed	visually evident	identical level of pigmentation as CFZ treated mice										
			CC(C)/N=c1\cc2n(-c3ccc(Cl)cc3)c3ccccc3nc-2cc1Nc1ccc(Cl)cc1 [CFZ, Clofazimine]	precipitates out as hydrochloride salt	remained soluble	precipitates as a HCl salt form	visually evident	significantly higher than the untreated group	7.66	5.76	4 fold	did not contain CLDIs	CLDIs were observed	0.16 ± 0.04 mg/g	2.37 ± 0.62 mg/g	4.34 ± 0.41 mg/g	more than 94%	0.74 mgCFZ/gFat
